Assay [1] is described as follows: Inhibition of purified beta-lactamase CTX-M-14 (unknown origin) using nitrocefin as substrate preincubated for 10 mins followed by substrate addition. The essentials: (§1)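 Test compound was preincubated 10 min with enzyme, then substrate was added and optical density was followed over time to determine Ki (μM). CTX-M-14 (class A), Oxa-48 (class D) and NDM-1 (class B) were purified enzymes; VIM-1 (class B) was a lysate. NDM-1 used imipenem as substrate; the other three used nitrocefin.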

Assay [2] is described as follows: Inhibition of purified beta-lactamase Oxa-48 (unknown origin) using nitrocefin as substrate preincubated for 10 mins followed by substrate addition. The essentials: as §1
A short description of assay [3]: Inhibition of purified beta-lactamase NDM-1 (unknown origin) using imipenem as substrate preincubated for 10 mins followed by substrate addition. The essentials:
as §1

Assay [4] can be described thus: Inhibition of beta-lactamase VIM-1 lysate (unknown origin) using nitrocefin as substrate preincubated for 10 mins followed by substrate addition. The essentials: as §1
Assay [5] deals with Mycobacterium tuberculosis. The assay is described as follows: Antituberculosis activity against Mycobacterium tuberculosis H37Rv in 7H12 medium incubated for 4 days by Microplate Alamar Blue assay. It counts as functional. To be noted: 96 h. The essentials:
(§2)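 MICs in μM were determined against M. tuberculosis H37Rv by Microplate Alamar Blue assay. Line 2 used 7H12 medium, which is 7H9 medium plus casitone, palmitic acid, albumin and catalase.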

Assay [6] concerns Mycobacterium tuberculosis. The assay is described as follows: Antituberculosis activity against Mycobacterium tuberculosis H37Rv in glycerol-alanine salts medium incubated for 4 days by Microplate Alamar Blue assay. It counts as functional. The note with it: 96 h. The essentials: as §2
On the technique in general: Alamar Blue is a resazurin reagent that responds to reducing activity.

For assay [7], the system named is Mycolicibacterium vaccae. The assay is described as follows: Antibacterial activity against Mycobacterium vaccae IMET 10670 incubated for 18 to 24 hrs measured after 24 to 48 hrs by agar diffusion assay. It counts as functional, organism-based. The essentials:
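Kirby–Bauer agar diffusion assay; the read-out is the diameter of the inhibition zone in mm.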

From ChEMBL document CHEMBL3785040, “Syntheses and Biological Evaluations of Highly Functionalized Hydroxamate Containing and N-Methylthio Monobactams as Anti-Tuberculosis and β-Lactamase Inhibitory Agents” (Medchemcomm, 2016) come the findings set out here.

Converted amounts (≈) assume the structure as drawn. The source made the active and inactive calls.

In the case of `CC(=O)O[C@@H]1NC(=O)[C@H]1NC(=O)COc1ccccc1`, the inhibition constant (Ki) was above 160 µM in assay [1], above 160 µM in assay [2], 5.87 µM in assay [3] and above 160 µM in assay [4].
As for `C[C@@H](O[Si](C)(C)C(C)(C)C)[C@H]1C(=O)N[C@@H]1N(OCc1ccccc1)C(=O)c1ccccc1`, the minimum inhibitory concentration (MIC) in assay [5] and in assay [6] was above 100 µM each time. In addition, the inhibitory constant (Ki) was 0.25 µM in assay [1], above 160 µM in assay [2], above 160 µM in assay [3] and above 160 µM in assay [4].
`CSN1C(=O)[C@H]([C@@H](C)O[Si](C)(C)C(C)(C)C)[C@H]1N(OCc1ccccc1)C(=O)c1ccccc1`: the MIC was found to be 10.3 µM (≈ 5.14 µg/mL) in assay [5] and 0.753 µM in assay [6]. Also, the result in assay [7] was inactive. The inhibition constant (Ki) was 0.4 µM in assay [1], above 160 µM in assay [2], above 160 µM in assay [3] and above 160 µM in assay [4].
For `C[C@@H](O)[C@H]1C(=O)N[C@@H]1N(OCc1ccccc1)C(=O)c1ccccc1`, the minimum inhibitory concentration (MIC) in assay [5] and in assay [6] was above 100 µM each time. The Ki in assay [1], in assay [2], in assay [3] and in assay [4] was above 160 µM throughout.
As to `CSN1C(=O)[C@@H](NC(=O)Cc2ccccc2)[C@@H]1OC(C)=O`, the MIC in assay [5] worked out at 47.6 µM (≈ 14.7 µg/mL); in assay [6] it was 10.7 µM.
Consider `C[C@@H](O[Si](C)(C)C(C)(C)C)[C@H]1C(=O)N[C@@H]1N(O)C(=O)c1ccccc1`, for which the MIC in assay [5] and in assay [6] was above 50 µM in each case. The Ki is 0.32 µM in assay [1], above 160 µM in assay [2], above 160 µM in assay [3] and above 160 µM in assay [4].
For `O=C(Cc1ccccc1)N[C@@H]1C(=O)N[C@H]1N(OCc1ccccc1)C(=O)c1ccccc1`, the MIC was above 100 µM in assay [5] and 6.05 µM in assay [6]. Also, the inhibition constant Ki in assay [1] was above 160 µM; in assay [2] it was above 160 µM; in assay [3], 5.54 µM; in assay [4], above 160 µM.
Take `O=C(COc1ccccc1)N[C@@H]1C(=O)N[C@H]1N(OCc1ccccc1)C(=O)c1ccccc1`: the MIC in assay [5] was 5.93 µM (≈ 2.64 µg/mL); in assay [6] it was below 0.195 µM. Besides, the Ki in assay [1] is 0.05 µM; in assay [2] it was above 160 µM; in assay [3], above 160 µM; in assay [4], above 160 µM.
Consider `C=CCON(C(=O)c1ccc([N+](=O)[O-])cc1)C1CC(=O)N1SC` (racemic), for which the inhibitory constant (Ki) in assay [1] is 0.64 µM; in assay [2], above 160 µM; in assay [3], 0.03 µM; in assay [4], 22.7 µM.
In the case of `CSN1C(=O)CC1N(OCc1ccccc1)C(=O)c1ccc([N+](=O)[O-])cc1` (racemic), the MIC was above 100 µM in assay [5] and 24.2 µM in assay [6]. In addition, the Ki in assay [1] was above 160 µM; in assay [2], above 160 µM; in assay [3], 0.97 µM; in assay [4], above 160 µM.
In the case of `CCOc1ccc(C(=O)N(OCc2ccccc2)C2CC(=O)N2)cc1` (racemic), the MIC in assay [5] is above 100 µM; in assay [6], 49.3 µM. Also, the Ki in assay [1], in assay [2], in assay [3] and in assay [4] was above 160 µM throughout.
`CSN1C(=O)[C@@H](NC(=O)Cc2ccccc2)[C@@H]1N(OCc1ccccc1)C(=O)c1ccccc1` (racemic): the figures for the minimum inhibitory concentration (MIC) in assay [5] and in assay [6] were 47.3 µM (≈ 22.5 µg/mL) and 11.6 µM, respectively. For the same molecule, the Ki was above 160 µM in assay [1], 1.95 µM in assay [2], 0.07 µM in assay [3] and 2.86 µM in assay [4].
With `CSN1C(=O)CC1N(OCc1ccccc1)C(=O)c1cc([N+](=O)[O-])cc(C(F)(F)F)c1` (racemic), the MIC came to 23.4 µM (≈ 10.6 µg/mL) in assay [5] and 5.92 µM in assay [6].
Regarding `C=CCON(C(=O)c1ccc([N+](=O)[O-])cc1)C1CC(=O)N1` (racemic), the Ki in assay [1], in assay [2], in assay [3] and in assay [4] was above 160 µM throughout.
Consider `CSN1C(=O)[C@@H](NC(=O)COc2ccccc2)[C@@H]1N(OCc1ccccc1)C(=O)c1ccccc1` (racemic), for which the minimum inhibitory concentration (MIC) was 6 µM (≈ 2.95 µg/mL) in assay [5] and above 50 µM in assay [6]. The result in assay [7] was inactive. The Ki in assay [1] is above 160 µM; in assay [2], above 160 µM; in assay [3], 0.06 µM; in assay [4] it was above 160 µM.
In the case of `CSN1C(=O)[C@@H](NC(=O)COc2ccccc2)[C@@H]1N(OCc1ccccc1)C(=O)c1cc([N+](=O)[O-])cc(C(F)(F)F)c1` (racemic), the MIC in assay [5] is above 100 µM; in assay [6], 64.1 µM. The Ki is above 160 µM in assay [1], above 160 µM in assay [2], 0.15 µM in assay [3] and above 160 µM in assay [4].
In the case of `CC(C)(C)[Si](C)(C)ON(C(=O)c1ccccc1)[C@@H]1NC(=O)[C@H]1NC(=O)COc1ccccc1` (racemic), the Ki in assay [1] is above 160 µM; in assay [2], above 160 µM; in assay [3], 0.96 µM; in assay [4], 31.2 µM.
For `CC(C)(C)[Si](C)(C)N1C(=O)CC1N(OCc1ccccc1)C(=O)c1ccccc1` (racemic), the MIC turned out to be 49.2 µM (≈ 20.2 µg/mL) in assay [5] and 0.28 µM in assay [6]. Also, the result in assay [7] was inactive. Besides, the Ki was above 160 µM in assay [1], 1.72 µM in assay [2], above 160 µM in assay [3] and above 160 µM in assay [4].
Regarding `CCOc1ccc(C(=O)N(OCc2ccccc2)C2CC(=O)N2SC)cc1` (racemic), the figures for the MIC in assay [5] and in assay [6] were above 100 µM and 34.8 µM, respectively. Also, the Ki was above 160 µM in assay [1], above 160 µM in assay [2], 0.07 µM in assay [3] and above 160 µM in assay [4].
As for `CSN1C(=O)CC1N(OCc1ccccc1)C(=O)c1ccccc1` (racemic), the MIC in assay [5] is above 50 µM; in assay [6], 17.9 µM.
For `C=CCON(C(=O)c1cc([N+](=O)[O-])cc(C(F)(F)F)c1)C1CC(=O)N1SC` (racemic), the inhibitory constant (Ki) is above 160 µM in assay [1], above 160 µM in assay [2], 0.04 µM in assay [3] and 59.3 µM in assay [4].
On to `C=CCON(C(=O)c1cc([N+](=O)[O-])cc(C(F)(F)F)c1)C1CC(=O)N1` (racemic), for which the Ki was above 160 µM in assay [1], 1.93 µM in assay [2], above 160 µM in assay [3] and above 160 µM in assay [4].
`O=C1CC(N(OCc2ccccc2)C(=O)c2cc([N+](=O)[O-])cc(C(F)(F)F)c2)N1` (racemic): the MIC in assay [5] was 44.7 µM (≈ 18.3 µg/mL); in assay [6], 30.3 µM.
As for `C[C@H]1COC2(CCN(c3nc(=O)c4cc(C(F)(F)F)cc([N+](=O)[O-])c4s3)CC2)O1` [BTZ-043], the MIC in assay [5] and in assay [6] was below 0.004 µM in each case.
For the molecule `CO[C@H]1/C=C/O[C@@]2(C)Oc3c(C)c(O)c4c(O)c(c(/C=N/N5CCN(C)CC5)c(O)c4c3C2=O)NC(=O)/C(C)=C\C=C\[C@H](C)[C@H](O)[C@@H](C)[C@@H](O)[C@@H](C)[C@H](OC(C)=O)[C@@H]1C` [RIFAMPIN], the MIC in assay [5] amounted to 0.05 µM (≈ 0.0411 µg/mL); in assay [6], 0.04 µM.

As a reminder, the Ki is a dissociation constant, usually derived from enzyme kinetics or from competition with a known ligand. Higher therefore signals a looser hold on the target. Usually MIC stands for the smallest concentration in the dilution series that meets the test's criterion for growth inhibition.
